# Data published in ChEMBL document CHEMBL4270646, “Novel antimalarial chloroquine- and primaquine-quinoxaline 1,4-di-N-oxide hybrids: Design, synthesis, Plasmodium life cycle stage profile, and preliminary toxicity studies” (Eur J Med Chem, 2018).
# Assays:
# [1] = test system: Plasmodium yoelii; assay: Antiplasmodial activity against Plasmodium yoelii 17XNL sporozoites infected in BALB/c mouse assessed as parasite burden at 100 mg/kg, po measured at day 4 by […] (reference value: 0.06%); format: functional
# Method in brief: (§1)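 BALB/c mice (6-8 weeks, 20-23 g), n=4 per hybrid group and n=5 per control. Dosed orally at 100 mg/kg (100 µL) on days -1, 0, +1 and +2. Vehicle was DMSO 100%; primaquine diphosphate given at 30 mg/kg daily. On day 0, 5 x 10^3 cryopreserved P. yoelii 17XNL sporozoites injected i.v. Parasitaemia read by Giemsa smear and SYBR Green flow cytometry. Groups compared by Kruskal-Wallis test.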
# [2] = Selectivity index, ratio of CC50 for human HepG2 cells to IC50 for GFP-expressing Plasmodium berghei sporozoites; format: toxicity; conditions: read-out: Ratio CC50/IC50
# Method in brief: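 Selectivity index = CC50 (matching cell) / IC50 (matching parasite). Cell–parasite pairs: HepG2-CD81 with P. yoelii, HepG2 with P. berghei, human hepatocytes with P. falciparum.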
# [3] = Genotoxicity in Salmonella typhimurium TA1535 harboring pSK1002 assessed as bacterial survival at 0.001 to 0.063 mg/ml after 4 hrs in absence of Sprague-Dawley rat liver S9 fraction by SOS/umu assay relative to control; format: toxicity, organism-based; conditions: salmonella enterica subsp. enterica serovar typhimurium; read-out: Survival
# Method in brief: (§2)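 Log-phase S. typhimurium TA1535/pSK1002 (OD600 0.15–0.4) exposed for 4 h at 37°C with shaking, with 10% rat S9 mix or PBS. Eleven twofold dilutions tested from 1 mg/mL final; DMSO as solvent control. A600 read. Survival expressed as % of negative-control A600.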
# [4] = test system: Plasmodium yoelii; assay: Antiplasmodial activity against Plasmodium yoelii 17XNL sporozoites infected in BALB/c mouse assessed as decrease in parasitaemia in blood at 100 mg/kg, po measured at day 4 by […] relative to control; format: functional; set-up: scale not given: the % may be the effect or the level left; method in brief: as §1
# [5] = test system: Mus musculus; assay: Acute toxicity in BALB/c mouse assessed as mouse survival at 300 mg/kg, po administered as single dose measured every day for 14 days; format: organism-based; conditions: in vivo, 336 h
# Method in brief: (§3)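 Female BALB/c mice, 6-8 weeks old, 20-23 g, in groups of three. Single oral dose of 300 or 500 mg/kg; vehicle DMSO 100% given to controls. Mice watched for signs of toxicity for 4 h after dosing. Physical appearance, injury, pain and illness recorded daily for 14 days. Euthanasia in a CO2 chamber on day 14 or earlier if suffering.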
# [6] = test system: Plasmodium berghei; assay: Antiplasmodial activity against GFP-harboring Plasmodium berghei sporozoites infected in human HepG2 cells assessed as reduction in parasite growth treated every 24 hrs by DAPI staining-based fluorescence microscopic analysis; format: functional, organism-based; conditions: HepG2, 24 h
# Method in brief: (§4)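 Collagen-coated wells seeded with HepG2 (P. berghei), HepG2-CD81 (P. yoelii) or primary human hepatocytes (P. falciparum). Sporozoites added: 5×10^3 to 1×10^4 per well to the cell lines, 2.5×10^4 per well to hepatocytes. Compounds given at infection: top 10 µg/mL plus seven serial dilutions, renewed at 3 h and then every 24 h. Cultures grown 40 h (cell lines) or 8 days (hepatocytes) at 37°C. Methanol-fixed, HSP70 immunolabelled, DAPI counterstained. IC50 from logistic regression; triplicate.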
# [7] = test system: Mus musculus; assay: Induction of alanine transferase level in BALB/c mouse at 300 to 500 mg/kg, po administered as single dose measured at day 14 (reference value: 34 to 78 U/L); format: organism-based; conditions: in vivo
# Method in brief: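 BALB/c female mice (6-8 weeks, 20-23 g), groups of three, given one oral dose of 300 or 500 mg/kg; DMSO 100% vehicle for controls. Observed 4 h after dosing, then daily for 14 days. Euthanized on day 14 or on signs of suffering. Blood biochemistry, including alanine transferase, compared with the range in untreated mice.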
# [8] = Genotoxicity in Salmonella typhimurium TA1535 harboring pSK1002 assessed as umu gene induction at 0.001 to 0.063 mg/ml after 4 hrs in presence of Sprague-Dawley rat liver S9 fraction by beta-galactosidase reporter gene assay relative to control; format: toxicity, organism-based; conditions: salmonella enterica subsp. enterica serovar typhimurium; read-out: FC
# Method in brief: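 SOS/umu test, 4 h at 37°C, with S9 mix or PBS. Positive controls 4-NQO (2.5 µg/mL final, no S9) and 2-AA (0.0125 mg/mL final, with S9). Aliquots incubated with ONPG 0.9 mg/mL in B-buffer for 30 min at 28°C, then stopped with 1 M Na2CO3. Activity calculated as A420/A600. Induction factor is the ratio to the DMSO control; genotoxic if ≥2 at ≥80% survival.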
# [9] = test system: Mus musculus; assay: Acute toxicity in BALB/c mouse assessed as effect on feeding habbit at 300 mg/kg, po administered as single dose measured every day for 14 days; format: organism-based; conditions: in vivo, 336 h; method in brief: as §3
# [10] = test system: Plasmodium falciparum; assay: Antiplasmodial activity against GFP-harboring Plasmodium falciparum sporozoites infected in human primary hepatocytes assessed as reduction in parasite growth treated every 24 hrs by DAPI staining-based fluorescence microscopic analysis; format: functional, organism-based; method in brief: as §4
# [11] = test system: Plasmodium yoelii; assay: Potency index, ratio of primaquine IC50 to compound IC50 for GFP-expressing Plasmodium yoelii sporozoites infected in human HepG2 cells expressing CD81; format: functional
# [12] = Cytotoxicity against human HepG2 cells expressing CD81 assessed as reduction in cell viability after 48 hrs by MTT assay; format: cell-based
# Method in brief: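 Cells seeded at 2 × 10^5 per well and allowed 24 h at 37°C, 5% CO2 to form a monolayer. Dilutions added in triplicate and incubated 48 h. MTT (2 mg/mL) then added for 4 h, followed by DMSO for 20 min at room temperature. Absorbance read at 550 nm; DMSO diluent and untreated cells served as negative controls. CC50 derived from the curve.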
# [13] = Genotoxicity in Salmonella typhimurium TA1535 harboring pSK1002 assessed as bacterial survival at 0.001 to 0.063 mg/ml after 4 hrs in presence of Sprague-Dawley rat liver S9 fraction by SOS/umu assay relative to control; format: toxicity, organism-based; conditions: salmonella enterica subsp. enterica serovar typhimurium; read-out: Survival; method in brief: as §2
# [14] = test system: Mus musculus; assay: Acute toxicity in BALB/c mouse assessed as appearance of clear and bright eyes at 300 to 500 mg/kg, po administered as single dose measured every day for 14 days; format: organism-based; conditions: in vivo, 336 h; method in brief: as §3
# [15] = test system: Mus musculus; assay: Acute toxicity in BALB/c mouse assessed as appearance of bright hair without erection at 300 to 500 mg/kg, po administered as single dose measured every day for 14 days; format: organism-based; conditions: in vivo, 336 h; method in brief: as §3
# [16] = test system: Mus musculus; assay: Acute toxicity in BALB/c mouse assessed as necrosis of kidney at 500 mg/kg, po administered as single dose measured at day 14 by haematoxylin and eosin staining based microscopic analysis; format: organism-based; conditions: in vivo
# Method in brief: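 Female BALB/c mice, groups of three, single oral dose; vehicle DMSO 100% for controls. Mice euthanised with CO2 on day 14, or earlier if suffering. Gross necropsy performed. Spleen, liver and kidney fixed in formaldehyde 37%, stained with haematoxylin and eosin and examined by light microscopy.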
# [17] = test system: Mus musculus; assay: Acute toxicity in BALB/c mouse assessed as effect on blood urea nitrogen level at 300 to 500 mg/kg, po administered as single dose measured at day 14; format: organism-based; conditions: in vivo
smiles,measurement,setting,value
COc1cc(NC(C)CCCNC(=O)c2c(C)[n+]([O-])c3ccccc3[n+]2[O-])c2ncccc2c1 (configuration not stated),Activity,[1],0%
same,selectivity ratio,[2],7.59
same,viability at 4 h,[3],> 80%
same,Activity,[4],95.97%
same,Activity,[5],Non-Toxic
same,IC50,[6],5.19 µM
same,Activity,[7],82 U/L
same,fold induction at 4 h,[8],< 2
same,Activity,[9],Non-Toxic
same,IC50,[10],5.38 µM
same,Ratio IC50,[11],1.5
same,CC50 at 48 h,[12],> 213 µM
same,viability at 4 h,[13],> 80%
same,Activity,[14],Non-Toxic
same,Activity,[15],Non-Toxic
same,Activity,[16],Non-Toxic
same,Activity,[17],Non-Toxic
